{"source": "ChEMBL document CHEMBL4480410", "about": "“Targeting the MKK7-JNK (Mitogen-Activated Protein Kinase Kinase 7-c-Jun N-Terminal Kinase) Pathway with Covalent Inhibitors” (J Med Chem, 2019)", "biological_target": "T1, Dual specificity mitogen-activated protein kinase kinase 7 (Homo sapiens) (UniProt O14733)", "T1 sequence (whole entry)": "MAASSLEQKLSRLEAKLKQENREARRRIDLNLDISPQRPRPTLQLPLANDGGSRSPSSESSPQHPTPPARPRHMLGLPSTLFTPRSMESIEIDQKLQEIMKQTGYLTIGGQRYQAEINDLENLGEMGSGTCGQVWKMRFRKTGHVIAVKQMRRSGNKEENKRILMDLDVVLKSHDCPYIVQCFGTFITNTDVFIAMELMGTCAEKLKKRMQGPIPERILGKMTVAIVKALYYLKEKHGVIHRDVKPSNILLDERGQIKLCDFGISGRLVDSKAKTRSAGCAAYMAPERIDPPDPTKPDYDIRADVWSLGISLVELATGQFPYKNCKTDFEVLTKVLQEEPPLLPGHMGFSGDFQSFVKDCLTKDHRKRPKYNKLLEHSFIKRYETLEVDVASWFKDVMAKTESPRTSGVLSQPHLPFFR", "experiment": "Covalent binding affinity to MKK7 (unknown origin) assessed as formation of covalent bond with Cys218 residues by MS/MS analysis", "outline": "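Protein at 1 mg/mL incubated with 2-fold molar excess of compound, 30 min on ice, then denatured and run on 15% SDS gel. Band excised, reduced with 50 mM DTT (1 h, 37 °C), alkylated with 55 mM iodoacetamide (1 h, 20 °C), digested with 0.1 mg/mL trypsin 20 h at 30 °C, acidified with TFA. Analysed by ion-trap MS/MS.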", "note": "The source made the active and inactive calls. The rule behind the calls is not given here."}
{"smiles": "C=CC(=O)N1CCC[C@@H](n2nc(-c3cn(-c4ccc(C(C)=O)cc4)nn3)c3c(N)ncnc32)C1", "values": [{"measurement": "Activity", "result": "Active"}]}
